In the library only some 2.6% were active in any assay of this set; here they are far more common.
SENP8 block-1 – SENP8 (human) protease inhibition. Q96LD8. recombinant SENP8, Nedd8 substrate fluorescence. inhibition, % at 20 µM. 360,000 tested, 0.64% active; in the data active means inhibition mostly above about 40%, no sharp cut-off; inactive means mostly below about 27%
SENP7 block – inhibitors of human SENP7 protease. recombinant SENP7, Z-RLRGG-aminoluciferin luminescence, 40 min. inhibition, % at 5 µM. 330,000 tested, 1.5% active. AID 434973;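 active means inhibition above about 50% at the single test dose, limit read from the data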;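 further: plate controls were DMSO with enzyme for no effect and no enzyme buffer wells for full effect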
Target sequence (Q9BQF6 706-1050 limits assumed): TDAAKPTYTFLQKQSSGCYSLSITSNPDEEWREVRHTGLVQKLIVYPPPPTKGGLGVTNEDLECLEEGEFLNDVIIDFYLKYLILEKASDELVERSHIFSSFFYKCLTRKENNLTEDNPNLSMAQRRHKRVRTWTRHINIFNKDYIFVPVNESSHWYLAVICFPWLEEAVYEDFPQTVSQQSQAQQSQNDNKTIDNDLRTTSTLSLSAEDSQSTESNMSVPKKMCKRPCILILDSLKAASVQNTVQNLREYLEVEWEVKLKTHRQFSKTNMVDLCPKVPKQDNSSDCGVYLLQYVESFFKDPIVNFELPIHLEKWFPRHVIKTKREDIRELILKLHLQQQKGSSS
Platelet DG rel – platelet dense granule release activity; 300,000 tested, 0.22% active; inhibition, %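 (compounds screened at 7.5 µM in platelet-rich plasma)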; human platelet-rich plasma, SFLLRN dense granule ATP release, luminescence;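 active means mean replicate score, as percent of positive control, at or above 50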
SENP1 FRET inh – blocks the human SENP1 SUMO protease catalytic domain; recombinant SENP1 catalytic domain, CyPet-SUMO1-YPet FRET cleavage; inhibition, % at 10 µM; 360,000 tested, 0.21% active;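 active means inhibition at least 30% at 10 µM, raw YFP signal under a set limit, fluorescence ratio 0.5 to 1.5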;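 further: 0% = enzyme with DMSO and 100% = no enzyme wells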
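Material – human SENP1 catalytic domain · Input – SENP1 enzyme, 20 pM final · Compound dosing – single concentration of 10 µM compound, 0.5% DMSO final · Timing – enzyme reaction for 50 min at room temperature, dark · Measured by – FRET fluorescence in CFP and YFP emission channels · Control set – no-enzyme wells low, DMSO-plus-enzyme wells high control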
SENP6 block – inhibitors of human SENP6 protease; Q9GZR1; Recombinant SENP6 catalytic domain, aminoluciferin luminescence; inhibition, % at 10 µM; 330,000 tested, 1.8% active;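 active means inhibition above about 50% at the single tested dose, limit read from the data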;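 further: plate controls were DMSO wells with enzyme for no effect and DMSO wells lacking enzyme for full effect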
SENP8 block-2 – blocks the human protease SENP8; Q96LD8; purified SENP8, Z-RLRGG-aminoluciferin cleavage, luminescence; inhibition, % at 10 µM; 330,000 tested, 1.2% active; AID 2540; in the data active means inhibition above about 50%
SENP8 confirm – confirmation of human SENP8 protease inhibitors | shares compounds with SENP7 block | Recombinant SENP8, Z-RLRGG-aminoluciferin luminescence, 60 min | 6,200 tested, 40% active | AID 488912 | inhibition, % at 12.5 µM;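 active means mean inhibition across replicates above about 50%, limit read from the data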
SENP6 conf – human SENP6 inhibition, confirmed. shares compounds with SENP7 block. recombinant SENP6, Z-RLRGG-aminoluciferin luminescence. inhibition, % at 12.5 µM. 6,200 tested, 58% active. AID 488915
SENP7 confirm – human SENP7 inhibition, confirmed; shares compounds with SENP7 block; recombinant SENP7, Z-RLRGG-aminoluciferin luminescence, 40 min; inhibition, % at 12.5 µM; 6,200 tested, 69% active
Casp3 SENP sel – inhibits human caspase-3 in SENP selectivity test; shares compounds with SENP7 block; purified caspase-3, Z-DEVD-aminoluciferin luminescence, 60 min; inhibition, % at 12.5 µM; 6,200 tested, 60% active; AID 488918;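 active means mean inhibition above about 50%, limit read from the data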;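 further: plate controls were enzyme with DMSO for no effect and wells without caspase-3 for full effect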
SENP luc ctr – luminescence interference (SENP counter-screen). inhibition, % at 12.5 µM. 6,200 tested, 39% active. AID 488919. shares compounds with SENP7 block. Pre-incubated SENP8/Z-RLRGG-aminoluciferin, luciferase luminescence interference;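 active means mean inhibition above about 50% when retested at one dose, limit read from the data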;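 further: plate controls were DMSO wells with completed reaction for no effect and substrate without enzyme for full effect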
The depositor's hits bear a star; i = inactive; / = not tested or not shown.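 How the source made its calls, unless noted: active means mean inhibition above about 50% in the one-dose retest (limit read from the data); inactive means the rest.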

SMILES	SENP8 block-1	SENP7 block	Platelet DG rel	SENP1 FRET inh	SENP6 block	SENP8 block-2	SENP8 confirm	SENP6 conf	SENP7 confirm	Casp3 SENP sel	SENP luc ctr
CCCCC(C(=O)NC1CCCC1)N(C(=O)c1snc(C(N)=O)c1N)c1ccc(C)cc1 (stereo unspecified)	-323	-2	9	-19	-27	-13	/	/	/	/	/
Oc1ccccc1/C=N/N1CCN(c2ccccn2)CC1	8	5	9	3	1	-12	/	/	/	/	/
COc1ccc(CN(C(=O)c2cc(=O)c3ccccc3o2)C2CCS(=O)(=O)C2)cc1OC (stereo unspecified)	2	1	3	0	-1	0	/	/	/	/	/
CC(=O)c1ccc(NC(=O)/C(=C\c2ccccc2)NC(=O)/C=C/c2ccccc2)cc1	16	2	0	2	-4	6	/	/	/	/	/
COC(=O)c1cccc(NC(=O)c2ccccc2)c1	13	0	-1	3	-4	-9	/	/	/	/	/
COc1ccc(-c2nn(CCC#N)cc2C(=O)Nc2cccc(C(=O)O)c2)cc1OC	7	-1	0	-1	-3	5	/	/	/	/	/
CCOc1ccc(-c2nnc(-c3ccccc3)o2)cc1	-131	93*	9	-1	96*	91*	9	8	9	2	3
O=C(O)c1ncc(-c2ccccc2)cn1	15	-6	13	1	-18	-8	/	/	/	/	/
O=C(O)CCc1ccc(-c2ccc(Cl)cc2)o1	15	32	-3	3	73*	47	68*	61*	88*	66*	81*
Cc1ccc(CSc2ccc(-c3cccs3)nn2)cc1	16	69*	-12	0	25	8	12	12	6	13	6
Cc1cc(C(=O)N2CCN(c3ccc([N+](=O)[O-])cc3)CC2)n[nH]1	31	-3	-3	2	9	-2	/	/	/	/	/
COc1ccc(-c2oc3c(c2C(=O)OCCO)C(OCCO)CCC3)cc1 (stereo unspecified)	-374	/	/	2	/	/	/	/	/	/	/
CC(C)(C)c1ccc(C(=O)N2CCC2(C)C(=O)NCc2ccc3c(c2)OCO3)cc1 (stereo unspecified)	24	/	/	1	/	/	/	/	/	/	/
Cc1ccccc1NC(=O)Cn1c(C)nc2ccc(NC(=O)C3CC3)cc2c1=O	-2	71*	-1	0	-7	4	6	5	13	8	2
COc1ccc(-c2nc3ccccc3s2)cc1O	i	100*	/	-3	97*	95*	98*	99*	102*	96*	98*
N/C(=N\OC(=O)c1ccccc1Cl)c1ccc(Cl)cc1	20	84*	4	2	85*	69*	71*	70*	93*	62*	79*
O=C(Nc1cccc(C(=O)O)c1)Nc1ccccc1Cl	-3	97*	10	1	95*	93*	98*	98*	103*	96*	75*
O=C(Nc1ccccc1F)c1c[nH]c(=O)[nH]c1=O	28	29	66*	0	51*	23	40	35	70*	76*	49
COc1cc(OC)cc(-c2nc(-c3ccccc3)no2)c1	-10	28	3	2	48	-4	/	/	/	/	/
Cc1ccc2nc(-c3ccc4c(c3)OCCO4)cn2c1	-426	94*	3	3	89*	87*	93*	93*	101*	94*	93*
O=C(CCN1C(=O)S/C(=C\c2ccc(F)cc2)C1=O)Nc1ccc(C(=O)O)c(O)c1	-7	60*	9	4	82*	75*	85*	80*	81*	44	79*
COc1ccc(/C=N/n2c(SC)nnc(C(C)(C)C)c2=O)cc1OC	19	-1	7	0	-6	0	/	/	/	/	/

Screening data from PubChem.
